This passage reports kcat/Km, Km and kcat results from ChEMBL document CHEMBL1157679, “Substituted aryl malonamates as new serine beta-lactamase substrates: structure-activity studies” (Bioorg Med Chem, 2010).

The structures appear in SMILES notation. Some results are limits rather than exact numbers.

Assay [1] is described as follows: Ratio of Kcat to Km for beta-lactamase TEM-2. The essentials:
(§1)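 Steady-state kinetics in 100 mM MOPS, pH 7.5, 25 °C. Substrate stocks were made in DMSO and diluted into buffer to a final DMSO below 5%. Initial rates of enzyme-catalysed turnover were followed spectrophotometrically. Steady-state parameters were derived from these initial rates. Buffer hydrolysis of the substrates was measured separately as pseudo-first-order rate constants.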

Assay [2] in a line: Activity at beta-lactamase TEM-2 by spectrophotometry. In a few lines: as §1
A short description of assay [3]: Inhibition of beta-lactamase TEM-2 assessed as inhibition of cephalothin turnover by spectrophotometry. The essentials:
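TEM-2 enzyme (0.2 μM) was incubated with 3 mM inhibitor in 100 mM MOPS, pH 7.5, at 25 °C (DMSO below 5% final). Residual activity against 0.2 mM cephalothin was read spectrophotometrically over incubation time. Exponential fitting gave pseudo-first-order inactivation constants, which were converted to second-order rate constants.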

Consider `O=C(O)c1cccc(OC(=O)C(Cc2ccccc2)C(=O)NCc2ccccc2)c1` (centres undefined), for which the kcat/Km in assay [1] came out at 4.7 M⁻¹ s⁻¹. In assay [2], the Km was over 200 µM and the kcat was over 9.4 ×10⁻⁴ /s.

As to `O=C(O)c1cccc(OC(=O)C2CCN(Cc3ccccc3)C2=O)c1` (centres undefined), in assay [1], the kcat/Km was found to be 0.54 M⁻¹ s⁻¹. Moreover, in assay [2], the Km is over 220 µM and the kcat was over 1.1 ×10⁻⁴ /s.

In the case of `CO[C@@H](C(=O)NCc1ccccc1)C(=O)Oc1cccc(C(=O)O)c1`, the kcat/Km in assay [1] is under 6 M⁻¹ s⁻¹.

For `O=C(CP(=O)(O)Oc1cccc(C(=O)O)c1)NCc1ccccc1`, the kcat/Km in assay [3] was under 1 M⁻¹ s⁻¹.

In the case of `O=C(CC(=O)Oc1cccc(C(=O)O)c1)NCc1ccccc1`, the kcat/Km in assay [1] worked out at 1.95 ×10⁴ /s/M. In assay [2], the Km is 1.42 µM and the kcat is 28 s⁻¹.

In the case of `O=C(O)c1cccc(OC(=O)C2Cc3ccccc3N(Cc3ccccc3)C2=O)c1` (centres undefined), in assay [1], the kcat/Km was under 0.9 M⁻¹ s⁻¹.

For `CN(Cc1ccccc1)C(=O)CC(=O)Oc1cccc(C(=O)O)c1`, in assay [1], the kcat/Km was under 0.2 M⁻¹ s⁻¹.

For the compound `C[C@H](C(=O)NCc1ccccc1)C(=O)Oc1cccc(C(=O)O)c1`, the kcat/Km in assay [1] is 3.6 M⁻¹ s⁻¹. Moreover, in assay [2], the Km was over 200 µM and the kcat is over 7.2 ×10⁻⁴ /s.

As for `O=C(CC(=O)N(Cc1ccccc1)Cc1ccccc1)Oc1cccc(C(=O)O)c1`, the kcat/Km in assay [1] was determined as 1.2 ×10² /s/M. Further, in assay [2], the Michaelis constant (Km) was determined as 1800 µM and the kcat was found to be 0.21 s⁻¹.
